Experimental findings from ChEMBL document CHEMBL1165887, “Structure-activity relationships of monomeric C2-aryl pyrrolo[2,1-c][1,4]benzodiazepine (PBD) antitumor agents” (J Med Chem, 2010) are described below.

The nature of series [1]: Growth inhibition of human NCI60 cells after 48 hrs by SRB assay. In kind it is functional. The conditions noted are these: NCI60, 48 h; for CC50: read-out: LC50 (the source's name). On the technique in general: Sulforhodamine B stains cellular protein and so reports cell mass.
Series [2] deals with Calf thymus DNA. The series is described as follows: Binding affinity to calf thymus DNA assessed as change in melting temperature after 18 hrs. In kind it is nucleic-acid assay. The conditions noted are these: Bos taurus. In short, it runs like this: (§1)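 Calf thymus DNA at a fixed 100 μM (DNAp, 50 μM bp) in pH 7.00 buffer of 10 mM NaH₂PO₄/Na₂HPO₄ and 1 mM Na₂EDTA, 1:5 ligand/DNAp ratio, DMSO ≤0.3% v/v. Mixture kept at 37 °C for the stated time, then melted while absorbance at 260 nm was monitored. Tm taken at the midpoint of the normalized profile; ΔTm = Tm(DNA+ligand) − Tm(DNA), corrected for DMSO; mean of at least three runs.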

In series [3] the test system is Calf thymus DNA. The series is described as follows: Binding affinity to calf thymus DNA assessed as change in melting temperature after 4 hrs. It counts as nucleic-acid assay. The conditions noted are these: Bos taurus. In short, it runs like this:
as §1

The test system of a further series is K562. The series is described as follows: Cytotoxicity against human K562 cells after 96 hrs by alamar blue assay. In kind it is functional, cell-based. The conditions noted are these: K562, 96 h. In a few lines: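 K562 cells kept in RPMI with 10% fetal calf serum and 2 mM glutamine, seeded at 10⁴ cells/mL. Compounds serially diluted in DMSO and added in triplicate; exposure 96 h at 37 °C, 5% CO₂. Alamar Blue (1 μM final) then added for a further 4 h; read by fluorescence emission at 580-620 nm.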
For orientation: Alamar Blue is a resazurin reagent that responds to reducing activity.

Another series concerns HCT-116. Nature of the series: Antitumor activity against human HCT116 cells xenografted in nu/nu BALB/c mouse assessed as delay in tumor growth at 300 ug/kg, iv. In kind it is functional, cell-based. In short, it runs like this:
(§2)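 Female nu/nu-BALB/c athymic nude mice bearing subcutaneous flank HCT 116 xenografts (10⁷ cells), dosed once intravenously at 300 μg/kg in 1% DMSO/saline once tumours reached 50-100 mm³; vehicle-only controls. Tumours measured by calliper 3 times a week (width² × length/2), expressed as volume relative to day 1. Body weight monitored daily over 12 days as % change from day 1.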
For orientation: A xenograft is tissue or cells of one species grown in another, often human tumour cells in immunodeficient mice.

The test system of the next series is Mus musculus. Nature of the series: Toxicity in human HCT116 xenografter nu/nu BALB/c mouse assessed as change in body weight at 300 ug/kg, iv. In kind it is organism-based. The conditions noted are these: in vivo, 0.3 mg/kg. In short, it runs like this:
as §2

The structures appear in SMILES notation. Calls of active or inactive are those of the source. The calls are words filed in the database; no cut-off is given here.

`COc1cc2c(cc1OC)C(=O)N1C=C(c3ccc(C(F)(F)F)cc3)C[C@H]1C=N2`: in series [1], the GI50 – broadly, the concentration giving 50% growth inhibition – came to 0.004 µM; total growth inhibition (TGI) required 0.03 µM; the CC50 worked out at 1.66 µM. For the same molecule, the thermal shift (ΔTm) – broadly, the shift of the melting midpoint relative to a reference – in the series on Calf thymus DNA [2] came to 11.9 °C. Moreover, the ΔTm in the series on Calf thymus DNA [3] worked out at 11.7 °C. Also, inhibition with K562 was half-maximal at 0.0243 µM (IC50).
In the case of `COc1cc2c(cc1OC)C(=O)N1C=C(c3ccc(F)cc3)C[C@H]1C=N2`, in series [1], halving of growth (GI50) required 0.002 µM, the concentration for total growth inhibition (TGI) (usually the concentration at which net growth stops) came out at 0.12 µM and the CC50 was 11.2 µM. Further, the shift in melting temperature (ΔTm) in the series on Calf thymus DNA [2] worked out at 10.6 °C. Further, the shift in melting temperature (ΔTm) in the series on Calf thymus DNA [3] stood at 10.4 °C. Besides, in the series with K562, the half-maximal inhibitory concentration (IC50) (in general, the concentration at which inhibition is half-maximal) came out at 0.0016 µM.
Consider `CCc1ccc(C2=CN3C(=O)c4cc(OC)c(OC)cc4N=C[C@@H]3C2)cc1`, for which, in series [1], the GI50 came out at 0.001 µM, total growth inhibition (TGI) required 0.07 µM and the CC50 came out at 4.17 µM. Moreover, the ΔTm in the series on Calf thymus DNA [2] worked out at 9.7 °C. Further, the ΔTm in the series on Calf thymus DNA [3] came to 9.4 °C. In the series with K562, this molecule gave a half-maximal inhibitory concentration (IC50) of 0.0795 µM.
Take `CO[C@H]1Nc2c(ccc(C)c2O)C(=O)N2C=C(/C=C/C(N)=O)C[C@@H]12` [ANTHRAMYCIN METHYL ETHER]: in series [1], the GI50 was 0.013 µM, net growth stopped (TGI) at 1.58 µM and the CC50 is 24.5 µM. Further, the ΔTm with Calf thymus DNA [2] was determined as 13 °C. For the same molecule, the ΔTm with Calf thymus DNA [3] worked out at 11.2 °C. Also, 0.008 µM corresponded to half-maximal inhibition with K562 (IC50).
Take `COc1cc2c(cc1OC)C(=O)N1C=C(c3cnc4ccccc4c3)C[C@H]1C=N2`: in series [1], it took 0.0001 µM to inhibit growth by half (GI50), the TGI was 0.001 µM and the CC50 came to 0.18 µM. Also, the ΔTm in the series with Calf thymus DNA [2] is 18.2 °C. In addition, the shift in melting temperature (ΔTm) in the series with Calf thymus DNA [3] was determined as 18.1 °C. In the series on K562, this molecule gave an IC50 of 0.0089 µM.
For the molecule `COc1cc2c(cc1OC)C(=O)N1C=C(c3ccc4ncccc4c3)C[C@H]1C=N2`, the outcome in the series on HCT-116 was Active. Further, in series [1], the concentration for 50% growth inhibition (GI50) is 0.0004 µM, the TGI worked out at 0.004 µM and the CC50 was 0.19 µM. Also, in the series on Calf thymus DNA [2], the ΔTm was 20.5 °C. Moreover, the Activity result in the series on Mus musculus is “Non-toxic”. Moreover, the ΔTm in the series with Calf thymus DNA [3] was found to be 19.9 °C. In the series on K562, this molecule registered an IC50 of 0.0014 µM.
On to `COc1cc2c(cc1OC)C(=O)N1C=C(c3cccs3)C[C@H]1C=N2`, for which, in series [1], the concentration for 50% growth inhibition (GI50) amounted to 0.01 µM, the TGI amounted to 0.15 µM and the CC50 came to 0.74 µM. In addition, the shift in melting temperature (ΔTm) in the series with Calf thymus DNA [2] stood at 13 °C. Besides, the thermal shift (ΔTm) in the series on Calf thymus DNA [3] stood at 12.7 °C. Further, the concentration for half-maximal inhibition (IC50) in the series on K562 was determined as 0.0011 µM.
As to `COc1cc2c(cc1OC)C(=O)N1C=C(c3ccc(-c4ccccc4)cc3)C[C@H]1C=N2`, in series [1], the GI50 was found to be 0.008 µM, the TGI came to 0.09 µM and the CC50 amounted to 3.63 µM. For the same molecule, in the series on Calf thymus DNA [2], the ΔTm was 8.4 °C. Further, the shift in melting temperature (ΔTm) in the series with Calf thymus DNA [3] amounted to 8.1 °C. The half-maximal inhibitory concentration (IC50) in the series on K562 was determined as 0.0196 µM.
Turning to `COc1cc2c(cc1OC)C(=O)N1C=C(c3ccc4ccccc4c3)C[C@H]1C=N2`, in series [1], the concentration for 50% growth inhibition (GI50) is 0.0006 µM, the TGI stood at 0.015 µM and the CC50 is 0.4 µM. Further, the ΔTm in the series on Calf thymus DNA [2] was determined as 15.7 °C. Also, the ΔTm in the series with Calf thymus DNA [3] was 15.4 °C. This molecule registered an IC50 with K562 of 0.0454 µM.
With `COc1cc2c(cc1OC)C(=O)N1C=C(c3ccc(N)cc3)C[C@H]1C=N2`, in series [1], the GI50 amounted to 0.002 µM, the concentration for total growth inhibition (TGI) stood at 0.03 µM and the CC50 was 4.79 µM. Also, the ΔTm with Calf thymus DNA [2] was 6.5 °C. The thermal shift (ΔTm) in the series with Calf thymus DNA [3] was determined as 6.2 °C. In the series with K562, this molecule had a half-inhibitory concentration (IC50) of 0.014 µM.
Take `COc1cc2c(cc1OC)C(=O)N1C=C(c3ccccc3)C[C@H]1C=N2`: in series [1], the concentration for 50% growth inhibition (GI50) is 0.002 µM, the concentration for total growth inhibition (TGI) was 0.04 µM and the CC50 came to 5.13 µM. In addition, the ΔTm with Calf thymus DNA [2] worked out at 10.8 °C. Also, the ΔTm in the series with Calf thymus DNA [3] amounted to 10.6 °C. This molecule also displayed an IC50 in the series on K562 of 0.0025 µM.
With `C/C=C/C1=CN2C(=O)c3cc(O[C@@H]4O[C@@H](C)[C@H](NC)[C@@](C)(O)[C@H]4O)c(C)c(O)c3N[C@H](O)[C@@H]2C1` [SIBIROMYCIN], in series [1], the concentration for 50% growth inhibition (GI50) was determined as 0.033 µM, the TGI was 0.85 µM and the CC50 stood at 16.7 µM. Also, the thermal shift (ΔTm) with Calf thymus DNA [2] was found to be 16.3 °C. Further, the ΔTm with Calf thymus DNA [3] is 16 °C. Further, inhibition with K562 was half-maximal at 0.0014 µM (IC50).
For `COc1cc2c(cc1OC)C(=O)N1C=C(c3ccc(Oc4ccccc4)cc3)C[C@H]1C=N2`, in series [1], the GI50 is 0.003 µM, total growth inhibition (TGI) required 0.03 µM and the CC50 amounted to 1.26 µM. Further, the thermal shift (ΔTm) in the series on Calf thymus DNA [2] was 12.1 °C. Moreover, the thermal shift (ΔTm) with Calf thymus DNA [3] worked out at 11.9 °C. The molecule also showed an IC50 in the series on K562 of 0.0511 µM.
For the molecule `COc1cc2c(cc1OC)C(=O)N1C=C(c3ccc(C(C)C)cc3)C[C@H]1C=N2`, in series [1], halving of growth (GI50) required 0.004 µM, the TGI worked out at 0.06 µM and the CC50 turned out to be 4.46 µM. Moreover, in the series with Calf thymus DNA [2], the ΔTm was found to be 6.9 °C. Moreover, the shift in melting temperature (ΔTm) in the series with Calf thymus DNA [3] was determined as 6.7 °C. For the same molecule, 0.115 µM corresponded to half-maximal inhibition with K562 (IC50).
Take `COc1cc2c(cc1OC)C(=O)N1C=C(c3ccc(N(C)C)cc3)C[C@H]1C=N2`: in series [1], growth was halved (GI50) at 0.003 µM, the TGI turned out to be 0.04 µM and the CC50 worked out at 3.23 µM. The thermal shift (ΔTm) with Calf thymus DNA [2] turned out to be 8 °C. Moreover, the ΔTm with Calf thymus DNA [3] came to 7.6 °C. In the series with K562, this molecule displayed an IC50 of 0.0321 µM.
On to `COc1cc2c(cc1OC)C(=O)N1C=C(c3ccc(C=O)cc3)C[C@H]1C=N2`, for which, in series [1], it took 0.009 µM to inhibit growth by half (GI50), the TGI was determined as 0.16 µM and the CC50 worked out at 15.1 µM. Further, in the series with Calf thymus DNA [2], the thermal shift (ΔTm) turned out to be 10.8 °C. For the same molecule, the ΔTm in the series on Calf thymus DNA [3] amounted to 10.6 °C. Besides, the IC50 in the series with K562 came to 0.0263 µM.
For `COc1ccc(C2=CN3C(=O)c4cc(OC)c(OC)cc4N=C[C@@H]3C2)cc1`, in series [1], the 50% growth inhibitory concentration (GI50) turned out to be 0.001 µM, the concentration for total growth inhibition (TGI) was determined as 0.15 µM and the CC50 came out at 0.91 µM. Further, the ΔTm with Calf thymus DNA [2] was 10.6 °C. Also, the ΔTm in the series with Calf thymus DNA [3] was found to be 10.5 °C. Moreover, in the series on K562, the concentration for half-maximal inhibition (IC50) worked out at 0.0049 µM.
